Measurements published in ChEMBL document CHEMBL3864121, “Development of ebsulfur analogues as potent antibacterials against methicillin-resistant Staphylococcus aureus” (Bioorg Med Chem, 2016).
Converted amounts (≈) assume the structure as drawn.

Columns and labels:
Format in all cases: functional
Staphylococcus aureus [1] = experiment: Antibacterial activity against methicillin-resistant Staphylococcus aureus BRS3 measured after overnight incubation by broth double-dilution method
Outline: (§1)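 MIC by broth double-dilution in liquid Mueller-Hinton medium. Values are reported in µg/mL.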

Enterococcus faecium = experiment: Antibacterial activity against Enterococcus faecium BM4105-RF measured after overnight incubation by broth double-dilution method; outline: as §1
Staphylococcus aureus [2] = experiment: Antibacterial activity against methicillin-resistant Staphylococcus aureus C1 measured after overnight incubation by broth double-dilution method; outline: as §1
Staphylococcus aureus [3] = experiment: Antibacterial activity against methicillin-resistant Staphylococcus aureus G12 measured after overnight incubation by broth double-dilution method; outline: as §1
Staphylococcus aureus [4] = experiment: Antibacterial activity against methicillin-resistant Staphylococcus aureus G14 measured after overnight incubation by broth double-dilution method; outline: as §1
Staphylococcus aureus [5] = experiment: Antibacterial activity against methicillin-resistant Staphylococcus aureus C7 measured after overnight incubation by broth double-dilution method; outline: as §1
Staphylococcus aureus [6] = experiment: Antibacterial activity against methicillin-resistant Staphylococcus aureus USA600 measured after overnight incubation by broth double-dilution method; outline: as §1
Staphylococcus aureus [7] = experiment: Antibacterial activity against methicillin-resistant Staphylococcus aureus 1 measured after overnight incubation by broth double-dilution method; outline: as §1
Enterococcus faecalis [8] = experiment: Antibacterial activity against Enterococcus faecalis ATCC 49533 measured after overnight incubation by broth double-dilution method
Outline: (§2)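 MIC by broth double-dilution in Mueller-Hinton medium. Re-testing at the time-kill inoculum used 1×10^6 CFU/mL.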

Staphylococcus aureus [9] = experiment: Antibacterial activity against methicillin-resistant Staphylococcus aureus NRS77 measured after overnight incubation by broth double-dilution method; outline: as §1
Staphylococcus aureus [10] = experiment: Antibacterial activity against methicillin-resistant Staphylococcus aureus S22 measured after overnight incubation by broth double-dilution method; outline: as §1
Staphylococcus aureus [11] = experiment: Antibacterial activity against methicillin-resistant Staphylococcus aureus USA100 measured after overnight incubation by broth double-dilution method; outline: as §1
Staphylococcus aureus [12] = experiment: Antibacterial activity against methicillin-resistant Staphylococcus aureus 2 measured after overnight incubation by broth double-dilution method; outline: as §1
Staphylococcus aureus [13] = experiment: Antibacterial activity against methicillin-resistant Staphylococcus aureus G6 measured after overnight incubation by broth double-dilution method; outline: as §1
Staphylococcus aureus [14] = experiment: Antibacterial activity against methicillin-resistant Staphylococcus aureus S17 measured after overnight incubation by broth double-dilution method; outline: as §1
[15] = system: Staphylococcus epidermidis; experiment: Antibacterial activity against Staphylococcus epidermidis ATCC 35984 measured after overnight incubation by broth double-dilution method; settings: RP62A; outline: as §2
Staphylococcus aureus [16] = experiment: Antibacterial activity against methicillin-resistant Staphylococcus aureus USA300 measured after overnight incubation by broth double-dilution method; outline: as §1
Staphylococcus aureus [17] = experiment: Antibacterial activity against methicillin-resistant Staphylococcus aureus C14 measured after overnight incubation by broth double-dilution method; outline: as §1
Staphylococcus aureus [18] = experiment: Antibacterial activity against methicillin-resistant Staphylococcus aureus S24 measured after overnight incubation by broth double-dilution method; outline: as §1
[19] = system: Mycolicibacterium smegmatis; experiment: Antibacterial activity against Mycobacterium smegmatis MC2-155 measured after overnight incubation by broth double-dilution method; settings: str. MC2 155; outline: as §1
Staphylococcus aureus [20] = experiment: Antibacterial activity against methicillin-resistant Staphylococcus aureus G1 measured after overnight incubation by broth double-dilution method; outline: as §1
Listeria monocytogenes = experiment: Antibacterial activity against Listeria monocytogenes ATCC 19115 measured after overnight incubation by broth double-dilution method; outline: as §2
Staphylococcus aureus [21] = experiment: Antibacterial activity against methicillin-resistant Staphylococcus aureus NRS4 measured after overnight incubation by broth double-dilution method; outline: as §1
Enterococcus faecalis [22] = experiment: Antibacterial activity against Enterococcus faecalis ATCC 29212 measured after overnight incubation by broth double-dilution method; outline: as §2
Staphylococcus aureus [23] = experiment: Antibacterial activity against methicillin-resistant Staphylococcus aureus NRS51 measured after overnight incubation by broth double-dilution method; outline: as §1
Staphylococcus aureus [24] = experiment: Antibacterial activity against methicillin-sensitive Staphylococcus aureus ATCC 25923 measured after overnight incubation by broth double-dilution method; outline: as §1
Staphylococcus aureus [25] = experiment: Antibacterial activity against methicillin-resistant Staphylococcus aureus S14 measured after overnight incubation by broth double-dilution method; outline: as §1
Staphylococcus aureus [26] = experiment: Antibacterial activity against methicillin-resistant Staphylococcus aureus C2 measured after overnight incubation by broth double-dilution method; outline: as §1
Staphylococcus aureus [27] = experiment: Antibacterial activity against methicillin-sensitive Staphylococcus aureus ATCC 6538 measured after overnight incubation by broth double-dilution method; outline: as §1
Staphylococcus aureus [28] = experiment: Antibacterial activity against methicillin-resistant Staphylococcus aureus C16 measured after overnight incubation by broth double-dilution method; outline: as §1
Staphylococcus aureus [29] = experiment: Antibacterial activity against methicillin-sensitive Staphylococcus aureus ATCC 29213 measured after overnight incubation by broth double-dilution method; outline: as §1
Staphylococcus aureus [30] = experiment: Antibacterial activity against methicillin-resistant Staphylococcus aureus ATCC 33591 measured after overnight incubation by broth double-dilution method; outline: as §1
Staphylococcus aureus [31] = experiment: Antibacterial activity against methicillin-resistant Staphylococcus aureus C19 measured after overnight incubation by broth double-dilution method; outline: as §1
Staphylococcus aureus [32] = experiment: Antibacterial activity against methicillin-resistant Staphylococcus aureus USA200 measured after overnight incubation by broth double-dilution method; outline: as §1
Enterococcus = experiment: Antibacterial activity against Vancomycin-resistant Enterococcus measured after overnight incubation by broth double-dilution method; outline: as §1

Compound | MIC (Staphylococcus aureus [1]) | MIC (Enterococcus faecium) | MIC (Staphylococcus aureus [2]) | MIC (Staphylococcus aureus [3]) | MIC (Staphylococcus aureus [4]) | MIC (Staphylococcus aureus [5]) | MIC (Staphylococcus aureus [6]) | MIC (Staphylococcus aureus [7]) | MIC (Enterococcus faecalis [8]) | MIC (Staphylococcus aureus [9]) | MIC (Staphylococcus aureus [10]) | MIC (Staphylococcus aureus [11]) | MIC (Staphylococcus aureus [12]) | MIC (Staphylococcus aureus [13]) | MIC (Staphylococcus aureus [14]) | MIC [15] | MIC (Staphylococcus aureus [16]) | MIC (Staphylococcus aureus [17]) | MIC (Staphylococcus aureus [18]) | MIC [19] | also measured
O=c1c2ccccc2sn1-c1ccc(Cl)cc1 | 3.9 µg/mL (≈ 14.9 µM) | 31.3 µg/mL (≈ 120 µM) | 2 µg/mL (≈ 7.64 µM) | 2 µg/mL (≈ 7.64 µM) | 1 µg/mL (≈ 3.82 µM) | 1 µg/mL (≈ 3.82 µM) | 2 µg/mL (≈ 7.64 µM) | 1 µg/mL (≈ 3.82 µM) | > 125 µg/mL | 3.9 µg/mL (≈ 14.9 µM) | 2 µg/mL (≈ 7.64 µM) | 2 µg/mL (≈ 7.64 µM) | 1 µg/mL (≈ 3.82 µM) | 2 µg/mL (≈ 7.64 µM) | 1 µg/mL (≈ 3.82 µM) | 1 µg/mL (≈ 3.82 µM) | 3.9 µg/mL (≈ 14.9 µM) | 3.9 µg/mL (≈ 14.9 µM) | 1 µg/mL (≈ 3.82 µM) | 3.9 µg/mL (≈ 14.9 µM) | MIC (Staphylococcus aureus [20]): 2 µg/mL (≈ 7.64 µM); MIC (Listeria monocytogenes): 1 µg/mL (≈ 3.82 µM); MIC (Staphylococcus aureus [21]): 3.9 µg/mL (≈ 14.9 µM); MIC (Enterococcus faecalis [22]): 62.5 µg/mL (≈ 239 µM); MIC (Staphylococcus aureus [23]): 3.9 µg/mL (≈ 14.9 µM); MIC (Staphylococcus aureus [24]): 2 µg/mL (≈ 7.64 µM); MIC (Staphylococcus aureus [25]): ≤ 0.25 µg/mL; MIC (Staphylococcus aureus [26]): 1 µg/mL (≈ 3.82 µM); MIC (Staphylococcus aureus [27]): 3.9 µg/mL (≈ 14.9 µM); MIC (Staphylococcus aureus [28]): 3.9 µg/mL (≈ 14.9 µM); MIC (Staphylococcus aureus [29]): 2 µg/mL (≈ 7.64 µM); MIC (Staphylococcus aureus [30]): 1 µg/mL (≈ 3.82 µM); MIC (Staphylococcus aureus [31]): 1 µg/mL (≈ 3.82 µM); MIC (Staphylococcus aureus [32]): 2 µg/mL (≈ 7.64 µM); MIC (Enterococcus): 0.5 µg/mL (≈ 1.91 µM)
O=c1c2ccccc2sn1CCCc1ccccc1 | 3.9 µg/mL (≈ 14.5 µM) | 15.6 µg/mL (≈ 57.9 µM) | 2 µg/mL (≈ 7.42 µM) | 2 µg/mL (≈ 7.42 µM) | 2 µg/mL (≈ 7.42 µM) | 2 µg/mL (≈ 7.42 µM) | 3.9 µg/mL (≈ 14.5 µM) | 0.5 µg/mL (≈ 1.86 µM) | > 125 µg/mL | 2 µg/mL (≈ 7.42 µM) | 3.9 µg/mL (≈ 14.5 µM) | 2 µg/mL (≈ 7.42 µM) | 2 µg/mL (≈ 7.42 µM) | 2 µg/mL (≈ 7.42 µM) | 2 µg/mL (≈ 7.42 µM) | 2 µg/mL (≈ 7.42 µM) | 2 µg/mL (≈ 7.42 µM) | 3.9 µg/mL (≈ 14.5 µM) | 2 µg/mL (≈ 7.42 µM) | 3.9 µg/mL (≈ 14.5 µM) | MIC (Staphylococcus aureus [20]): 0.5 µg/mL (≈ 1.86 µM); MIC (Listeria monocytogenes): 2 µg/mL (≈ 7.42 µM); MIC (Staphylococcus aureus [21]): 2 µg/mL (≈ 7.42 µM); MIC (Enterococcus faecalis [22]): 15.6 µg/mL (≈ 57.9 µM); MIC (Staphylococcus aureus [23]): 2 µg/mL (≈ 7.42 µM); MIC (Staphylococcus aureus [24]): 2 µg/mL (≈ 7.42 µM); MIC (Staphylococcus aureus [25]): ≤ 0.25 µg/mL; MIC (Staphylococcus aureus [26]): 2 µg/mL (≈ 7.42 µM); MIC (Staphylococcus aureus [27]): 3.9 µg/mL (≈ 14.5 µM); MIC (Staphylococcus aureus [28]): 3.9 µg/mL (≈ 14.5 µM); MIC (Staphylococcus aureus [29]): 2 µg/mL (≈ 7.42 µM); MIC (Staphylococcus aureus [30]): 1 µg/mL (≈ 3.71 µM); MIC (Staphylococcus aureus [31]): 2 µg/mL (≈ 7.42 µM); MIC (Staphylococcus aureus [32]): 3.9 µg/mL (≈ 14.5 µM); MIC (Enterococcus): 0.5 µg/mL (≈ 1.86 µM)
O=c1c2ccccc2sn1C1CCCCC1 | 7.8 µg/mL (≈ 33.4 µM) | > 125 µg/mL | 2 µg/mL (≈ 8.57 µM) | 3.9 µg/mL (≈ 16.7 µM) | 3.9 µg/mL (≈ 16.7 µM) | 3.9 µg/mL (≈ 16.7 µM) | 7.8 µg/mL (≈ 33.4 µM) | 2 µg/mL (≈ 8.57 µM) | > 125 µg/mL | 3.9 µg/mL (≈ 16.7 µM) | 7.8 µg/mL (≈ 33.4 µM) | 7.8 µg/mL (≈ 33.4 µM) | 3.9 µg/mL (≈ 16.7 µM) | 3.9 µg/mL (≈ 16.7 µM) | 7.8 µg/mL (≈ 33.4 µM) | 2 µg/mL (≈ 8.57 µM) | 7.8 µg/mL (≈ 33.4 µM) | 2 µg/mL (≈ 8.57 µM) | 3.9 µg/mL (≈ 16.7 µM) | 2 µg/mL (≈ 8.57 µM) | MIC (Staphylococcus aureus [20]): 2 µg/mL (≈ 8.57 µM); MIC (Listeria monocytogenes): 3.9 µg/mL (≈ 16.7 µM); MIC (Staphylococcus aureus [21]): 3.9 µg/mL (≈ 16.7 µM); MIC (Enterococcus faecalis [22]): > 125 µg/mL; MIC (Staphylococcus aureus [23]): 3.9 µg/mL (≈ 16.7 µM); MIC (Staphylococcus aureus [24]): 3.9 µg/mL (≈ 16.7 µM); MIC (Staphylococcus aureus [25]): 0.5 µg/mL (≈ 2.14 µM); MIC (Staphylococcus aureus [26]): 3.9 µg/mL (≈ 16.7 µM); MIC (Staphylococcus aureus [27]): 7.8 µg/mL (≈ 33.4 µM); MIC (Staphylococcus aureus [28]): 3.9 µg/mL (≈ 16.7 µM); MIC (Staphylococcus aureus [29]): 3.8 µg/mL (≈ 16.3 µM); MIC (Staphylococcus aureus [30]): 2 µg/mL (≈ 8.57 µM); MIC (Staphylococcus aureus [31]): 3.9 µg/mL (≈ 16.7 µM); MIC (Staphylococcus aureus [32]): 7.8 µg/mL (≈ 33.4 µM); MIC (Enterococcus): 2 µg/mL (≈ 8.57 µM)
